This is an account of results in publication PMC4186684 (Molecular Pharmaceutics, 2014).

Broadly, the MIC is the least concentration at which growth counts as inhibited.

Data set [1] relates to SK-OV-3 cells. As to the kind of experiment: Confocal laser scanning microscopy of cellular uptake. It is filed as cell-based, human. The following applies: 10 μM, 1 h at 37 °C, Opti-MEM I, 488 nm excitation. The gist of the method: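 SK-OV-3 cells were seeded on coverslips in complete EMEM at 1 × 10⁵ cells/well and held at 50% confluency. Medium was replaced with fluorescein-labeled test peptide in Opti-MEM I reduced serum medium for 1 h at 37 °C. Cells were washed three times with PBS containing Ca/Mg and mounted. Imaging used 488 nm argon laser excitation and a 505–530 nm band-pass filter. FAM served as the comparison.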

Data set [2] deals with methicillin-resistant S. aureus (MRSA, ATCC 43300). As to the kind of experiment: MIC by broth microdilution. The class given is cell-based. The following applies: Staphylococcus aureus, ATCC43300|MRSA. The gist of the method: (§1)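 Cultures were grown overnight in tryptic soy broth at 37 °C, shaken at 175 rpm, then diluted from 1 × 10⁸ to 1 × 10⁵ CFU/mL. Peptides were 5 mM stocks in water, or in 50 mM NH₄HCO₃ for poorly soluble ones. Test compound was mixed 1:39 (v/v) with the suspension, serially 2-fold diluted and incubated statically overnight at 37 °C. MIC was the lowest concentration with no visible growth, in triplicate. Controls were tetracycline (MRSA) and tobramycin (P. aeruginosa).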

Data set [3] relates to E. coli (ATCC 35218). As to the kind of experiment: MIC used as basis of the time-kill studies. The note with it: Escherichia coli, ATCC35218. It is filed as cell-based.
Data set [4] deals with MRSA (ATCC 43300). As to the kind of experiment: MIC used as basis of the time-kill studies. The class given is cell-based. The following applies: Staphylococcus aureus, ATCC43300|MRSA.
Data set [5] relates to P. aeruginosa (PAO1). Briefly: MIC by broth microdilution. It is filed as cell-based. The note with it: Pseudomonas aeruginosa. The gist of the method:
as §1
On the technique in general: Broth dilution looks for growth in wells or tubes with falling amounts of substance.

Values after ≈ are worked out from the molar mass of the structure shown.

For 5(6)-Carboxyfluorescein [FAM], the “intracellular fluorescence / localisation (CLSM)” value in data set [1] is “no significant fluorescence”.

For the molecule `CN(C)[C@@H]1C(O)=C(C(N)=O)C(=O)[C@@]2(O)C(O)=C3C(=O)c4c(O)cccc4[C@@](C)(O)[C@H]3C[C@@H]12` [tetracycline], the values for the MIC in data set [2], in data set [3] and in data set [4] were 0.156 µg/mL (≈ 0.351 µM), 2 µg/mL (≈ 4.5 µM) and 0.5 µg/mL (≈ 1.13 µM), respectively.

In data set [5], `NC[C@H]1O[C@H](O[C@H]2[C@H](O)[C@@H](O[C@H]3O[C@H](CO)[C@@H](O)[C@H](N)[C@H]3O)[C@H](N)C[C@@H]2N)[C@H](N)C[C@@H]1O` [tobramycin] gave a minimum inhibitory concentration (MIC) of 0.731 µg/mL (≈ 1.56 µM).
